Experimental data from ChEMBL document CHEMBL1126798, “Keto/enol epoxy steroids: a new structural class of HIV-1 Tat inhibitors” (J Med Chem, 1993).

Experiments:
H9 = experiment: Inhibition of HIV-1 replication in H9 cells infected with three different concentrations of HIV IIIB strain; type: functional, cell-based; settings: Homo sapiens
Summary of the method: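 H9 cells infected at three HIV IIIB inoculum levels, then exposed to 3-5 compound concentrations for 5 days. Fresh media and compound replaced on day 3. p24 antigen in culture media measured by ELISA on the final day, mean OD with n = 4 per dose. IC50 found for at least two viral doses, over 3-5 individual assays.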

Protein Tat = molecular target: T1, Protein Tat (Human immunodeficiency virus type 1 group M subtype B (isolate PCV12)(HIV-1), UniProt P04326); experiment: Inhibition of HIV-1 nuclear regulatory protein Tat; set-up: species or system Human immunodeficiency virus type 1 (CLONE 12)
T1 sequence (P04326 whole entry): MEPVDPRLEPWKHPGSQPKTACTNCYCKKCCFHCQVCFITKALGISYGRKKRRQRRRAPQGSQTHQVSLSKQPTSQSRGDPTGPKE
Summary of the method: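 SW480 cells co-transfected with an HIV-1 LTR-driven CAT reporter plasmid and an SV40 promoter-driven Tat plasmid. Cells incubated with dose-ranged compound for 48 h. Tat-induced expression read out as CAT enzyme activity. IC50 and 95% confidence intervals taken from percent-inhibition dose-response curves over 3-5 runs. Counter-screen used an SV40 promoter-driven CAT plasmid (Tat-independent).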

[1] = Therapeutic index against HIV-1 whole cell assay was determined, expressed as the ratio of IC50s of cell cytotoxicity to that of HIV replication; settings: human immunodeficiency virus 1, HIV-1 whole cell assay; read-out: Therapeutic index
Summary of the method: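 Cytotoxicity: uninfected H9 cells incubated 5 days with the same compound concentrations as the antiviral assay, viable cells counted by trypan blue exclusion. Ratio taken of the cytotoxic IC50 to the IC50 for HIV IIIB replication (p24 ELISA, 5 days, medium and compound renewed day 3).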

| Compound | IC50 (H9) | IC50 (Protein Tat) | selectivity ratio [1] |
| --- | --- | --- | --- |
| CC(=O)O[C@H]1CCC2C3CC[C@]45O[C@H]4C(O)=C(C(N)=O)C[C@]5(C)C3CC[C@@]21C (stereo not given in full) | 2400 nM | 2.6 µM | 1.6 |
| CC(=O)O[C@H]1CC[C@H]2[C@@H]3CC[C@]45OC4C(=O)C(S(C)(=O)=O)C[C@]5(C)[C@H]3CC[C@]12C (stereo not given in full) | 300 nM | 2.6 µM | 4.3 |
| C[C@]12CC[C@H]3[C@@H](CC[C@]45OC4C(=O)C(S(C)(=O)=O)C[C@]35C)[C@@H]1CC[C@@H]2O (stereo not given in full) | 1400 nM | 8.4 µM | 3.9 |
| O=C1CN=C(c2ccc[nH]2)c2cc(Cl)ccc2N1 | 600 nM | 4 µM | 5.9 |
| C[C@]12CCC3C(CC[C@]45OC4C(O)=C(C(N)=O)C[C@]35C)C1CC[C@@H]2O (stereo not given in full) | 1200 nM | 14.3 µM | 6.5 |
